High-throughput results from PubChem BioAssay.
Shown are actives, neighbours in structure and some others; about 0.62% of the full set was active somewhere.
AP ELISA ortho = orthogonal test for alternative complement pathway inhibitors | Human serum alternative complement pathway, LPS-coated ELISA, C3 deposition; tested in compound mixtures | inhibition, % at 5 µM | 62,000 tested, 0.08% active;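 active = inhibition above 30% in each of the two pooled mixtures holding the compound, so the lower value exceeds 30%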
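Medium: diluted human serum in Mg2+-EGTA GVB++. Assay system: human serum complement alternative pathway, C3 deposition onto LPS. Also added: Plate-bound LPS. Technique: Anti-C3 ELISA, OD 450 nm. Measure: percent inhibition. Incubation: 1 h at 37 °C. Dosing: 5 µM each compound, pools of ten, 50 µM per pool.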
Abs 340nm = absorbance at 340 nm; compound absorbance at 340 nm, fold over control; fold change at 10 µM; 65,000 tested, under 10 active; AID 708;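 active = at 10 µM dose, initial 340 nm absorbance at least 2 fold that of control wells; inactive = change under 2 fold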;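 also: initial absorbance extrapolated from kinetic A340 decline of NADH oxidation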
HePTP inhibitor = blocks human HePTP tyrosine phosphatase. P35236. inhibition, % at 20 µM. 110,000 tested, 0.64% active. AID 521. recombinant HePTP phosphatase activity, OD absorbance; in the data active = inhibition above about 50%
Target sequence (P35236 whole entry, looked up): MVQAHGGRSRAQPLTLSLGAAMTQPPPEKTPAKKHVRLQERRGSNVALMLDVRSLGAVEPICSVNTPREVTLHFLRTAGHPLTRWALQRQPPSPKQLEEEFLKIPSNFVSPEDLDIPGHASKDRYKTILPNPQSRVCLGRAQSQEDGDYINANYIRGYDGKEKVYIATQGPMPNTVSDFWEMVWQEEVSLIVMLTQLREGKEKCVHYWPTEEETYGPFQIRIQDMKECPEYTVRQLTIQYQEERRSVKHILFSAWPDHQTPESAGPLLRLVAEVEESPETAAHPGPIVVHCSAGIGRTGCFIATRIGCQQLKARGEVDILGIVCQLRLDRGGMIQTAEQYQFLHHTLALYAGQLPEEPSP
Hits are given with their value; n = inactive; x = no result given; ! = not confirmed by another sample.

SMILES | AP ELISA ortho | Abs 340nm | HePTP inhibitor
COc1cccc(-c2nnc(SCC(N)=O)n2-c2ccc(Cl)cc2)c1 | n | n | n
Cc1c(C#N)c(N)c(C(=O)c2ccccc2)n1-c1ccccc1 | x | x | 70.3
O=C1/C(=C/c2cn(-c3ccccc3)nc2-c2ccco2)SC(=S)N1C1CCS(=O)(=O)C1 (stereo unspecified) | x | x | 66.1
Cc1cc(C)nc(Sc2c(C)nn(-c3ccccc3)c2C)n1 | n | n | n
Nc1ccc(S(=O)(=O)O)c2cccc(O)c12 | x | x | 103.2
CCn1cc(/C=C2\C(=O)NC(=O)N(c3ccccc3)C2=O)c2ccccc21 | x | x | n
CCN(CC)C(=O)c1sc(NC(=O)c2ccc(Cl)cc2)c(C#N)c1C | x | x | n
CC(=O)Nc1ccc(NS(=O)(=O)c2ccc(F)cc2)cc1 | x | x | n
COc1ccccc1C(=O)N/C(=C\c1ccc(Br)cc1)c1nc2ccccc2[nH]1 | x | x | n
CCOC(=O)C1=C(C)N=c2s/c(=C\c3ccc([N+](=O)[O-])o3)c(=O)n2C1c1ccc(OC)cc1 (stereo unspecified) | x | x | 51.9
CCOC(=O)c1c(N)sc(C(=O)Nc2ccccc2OC)c1C | x | x | n
CCOc1ccc(-n2sc3c(c2=S)-c2cc(C)cc(C)c2NC3(C)C)cc1 | x | x | n
Cc1noc(C)c1C(=O)N1CCc2ccccc21 | n | n | n
O=C1CS/C(=N\N=C\c2cn(Cc3ccc(Cl)cc3Cl)c3ccccc23)N1 | x | x | 66.0
O=C(N/N=C/c1ccc2c(c1)OCO2)c1sc2cc(Cl)ccc2c1Cl | x | x | 57.7
O=C(O)c1cccc(-c2ccc(/C=N/Nc3ccc([N+](=O)[O-])cn3)o2)c1 | x | x | 101.8
CCC(=O)Oc1cc(OC(=O)CC)c2c(C)cc(=O)oc2c1 | x | x | n
CCN1CCc2c(sc(NC(=O)Nc3ccc(Cl)cc3)c2C(N)=O)C1 | x | x | 100.7
O=C(N/N=C/c1ccc2c(c1)OCO2)c1ccccn1 | x | x | n
CCOc1ccc(C(=O)Nc2ccc3oc(-c4ccncc4)nc3c2)cc1Cl | x | x | 98.5
O=C(CC12CC3CC(C1)CC(CC(=O)N1CCOCC1)(C3)C2)N1CCOCC1 | x | x | n
CCOC(=O)c1c(NC(=S)Nc2ccccc2)sc2c1CCN(Cc1ccccc1)C2 | x | x | n
O=C(Nc1ccc2nn(-c3ccccc3)nc2c1)c1ccc(Br)o1 | n | n | n
CC1=C(C#N)c2nc(N)c(C#N)c(C)c2/C1=C/c1ccc(-c2ccc([N+](=O)[O-])cc2C)o1 | x | x | n
Nc1ccc(O)c2c1C(=O)c1c(N)ccc(O)c1C2=O | x | x | n
SMILES | AP ELISA ortho | Abs 340nm | HePTP inhibitor
O=C(Nc1ccc(-c2nc3ccccc3[nH]2)cc1)c1ccccc1 | x | x | n
Cc1ccc(N2C(=O)C3C(c4cccc(F)c4)OC4(C(=O)c5ccccc5C4=O)C3C2=O)cc1 (stereo unspecified) | x | x | n
O=C1/C(=C/c2ccc(Cl)cc2Cl)SC(=S)N1C1CCS(=O)(=O)C1 (stereo unspecified) | x | x | n
O=C(Nc1cccc(-c2cn3ccccc3n2)c1)c1cccc(Br)c1 | x | x | n
O=C(Nc1ccc(-c2cn3ccccc3n2)cc1)c1cccc(Br)c1 | x | x | 102
CN(C)c1ccc(/C=N/Nc2nc(-c3cc4ccccc4oc3=O)cs2)cc1 | x | x | n
Cc1cc(Cl)cc(C)c1OCCCCNCCO | x | x | 105
CC1=C(C(=O)Nc2cccc(C)c2)C(c2ccc(Br)cc2)NC(=S)N1 (stereo unspecified) | x | x | n
O=C(NNC(=O)c1cccc(Cl)c1)C(=O)N1CCCCC1 | x | x | n
COc1ccccc1NC(=O)C1=C(C)NC(SCC(=O)c2ccccc2)=C(C#N)C1c1ccccc1Cl (stereo unspecified) | x | x | n
O=C(O)CCCCCN1C(=O)/C(=C2/C(=O)N(CC(=O)O)c3ccccc32)SC1=S | x | x | n
O=C(Nc1ccc2nn(-c3ccc(F)cc3)nc2c1)c1ccc(Br)o1 | x | x | 81.1
CCCCc1nc2ccccc2c(NC(=O)CN2CCOCC2)c1CCC | x | x | n
CC1=C(C#N)c2nc(N)c(C#N)c(C)c2/C1=C/c1ccc(-c2ccccc2[N+](=O)[O-])o1 | x | x | 81.0
Cc1cc(-c2ccccc2)c2c3c(cn2n1)c(=O)n(C)c(=O)n3C | n | n | n
O=C(N/N=C\c1ccccc1O)c1cncc(Br)c1 | x | x | n
O=C1CSC(c2ccccc2)N1/N=C/c1ccccc1 (stereo unspecified) | x | x | n
O=C(c1sc2ccccc2c1Cl)N1CCc2ccccc2C1 | x | x | n
CCc1ccc2oc(=O)cc(CN3CCN(c4ccc(F)cc4)CC3)c2c1 | n | n | n
Cc1cccc(N2C(=O)c3ccc(-c4nc5ccccc5c(=O)o4)cc3C2=O)c1C | x | x | n
Cc1cccc(C(=O)NN=C2CCN(C)CC2)c1 | x | x | n
Cc1ccc(C)n1/N=C1\NC(=O)CS1 | x | x | 99
